# Results reported in ChEMBL document CHEMBL4251640, “Antimalarial naphthoquinones. Synthesis via click chemistry, in vitro activity, docking to PfDHODH and SAR of lapachol-based compounds” (Eur J Med Chem, 2018).
# How the values were obtained:
# [1] = Selectivity index, CC50 for human HepG2 cells to IC50 for chloroquine-resistant/mefloquine-sensitive Plasmodium falciparum W2 ring stage forms; assay type: toxicity; details: read-out: Ratio CC50/IC50
# In short: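 HepG2 cytotoxicity: cells in RPMI 1640 with 5% FBS, trypsinized and plated. Compounds at 0.02% DMSO final, four serial-dilution concentrations, 24 h at 37 °C. MTT added for 90 min, formazan dissolved in DMSO, read at 570 nm. Duplicates. CC50 taken as the concentration killing 50% of cells. SI = CC50/IC50 against W2, with IC50 from the 48 h pLDH assay.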
# Plasmodium falciparum = experiment: Antimalarial activity against chloroquine-resistant/mefloquine-sensitive Plasmodium falciparum W2 ring stage forms infected in human erythrocytes assessed as reduction in parasite growth after 48 hrs by parasite LDH release assay; assay type: functional, organism-based; details: W2, 48 h
# In short: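 Sorbitol-synchronized ring-stage parasites in human erythrocytes (culture kept at 37 °C, candle jar, RPMI with hypoxanthine, HEPES, 10% human plasma) plated at 2% parasitemia, 1% hematocrit with drugs diluted from DMSO stock. Incubated 48 h, frozen -20 °C 24 h, thawed. Lysate given Malstat plus NBT/PES for 1 h at 37 °C in the dark, A570 read. Triplicates. IC50 from sigmoidal dose-response fit versus drug-free controls.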
# [2] = Cytotoxicity against human HepG2 cells assessed as reduction in cell viability after 24 hrs by MTT assay; assay type: cell-based
# In short: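 HepG2 hepatoma cells kept at 37 °C, 5% CO2 in RPMI 1640 with 5% FBS, penicillin and streptomycin; trypsinized and plated in 96-well plates. Samples diluted in medium at 0.02% DMSO final, four serial concentrations; 24 h at 37 °C, then MTT (5 mg/ml in PBS) 90 min, formazan dissolved in DMSO, absorbance 570 nm. Duplicate; CC50 = concentration killing 50% of cells.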
Structure (SMILES),selectivity ratio [1],IC50 (Plasmodium falciparum) [µM],CC50 at 24 h [2] [µM]
COc1cc([N+](=O)[O-])ccc1-n1cc(COC2=C(CC=C(C)C)C(=O)c3ccccc3C2=O)nn1,171,4.1,701
CC(C)=CCC1=C(OCc2cn(-c3ccccc3)nn2)C(=O)c2ccccc2C1=O,5.2,19.1,100
CC(C)=CCC1=C(OCc2cn(-c3ccnc4cc(Cl)ccc34)nn2)C(=O)c2ccccc2C1=O,129,15.1,1940
COc1ccc(-n2cc(COC3=C(CC=C(C)C)C(=O)c4ccccc4C3=O)nn2)c([N+](=O)[O-])c1,64.8,8.2,532
CC(C)=CCC1=C(OCc2cn(-c3cccc(F)c3)nn2)C(=O)c2ccccc2C1=O,31.5,8.4,265
CC(C)=CCC1=C(OCc2cn(Cc3ccccn3)nn2)C(=O)c2ccccc2C1=O,75.6,8.7,658
CC(C)=CCC1=C(OCc2cn(C3C[C@@H](CO)O[C@H]3n3cc(C)c(=O)[nH]c3=O)nn2)C(=O)c2ccccc2C1=O (stereo partly specified),4.5,13.6,60.7
CC(C)=CCC1=C(OCc2cn(-c3ccccc3C)nn2)C(=O)c2ccccc2C1=O,13.6,18.8 to 19.4,256
CC(C)=CCC1=C(OCc2cn(-c3ccc(Cl)cc3)nn2)C(=O)c2ccccc2C1=O,118,9.8,1150
CC(C)=CCC1=C(OCc2cn(C3CCNCC3)nn2)C(=O)c2ccccc2C1=O,124,4.6,570
CC(C)=CCC1=C(OCc2cn(-c3ccc([N+](=O)[O-])cc3)nn2)C(=O)c2ccccc2C1=O,46.1,11.7,540
C#CCOC1=C(CC=C(C)C)C(=O)c2ccccc2C1=O,113,8.2,924
CC(C)=CCC1=C(OCc2cn(-c3ccc(S(N)(=O)=O)cc3)nn2)C(=O)c2ccccc2C1=O,< 4.6,> 105,483
CC(C)=CCC1=C(OCc2cn(Cc3ccccc3)nn2)C(=O)c2ccccc2C1=O,53,7.8,414
COc1ccc(-n2cc(COC3=C(CC=C(C)C)C(=O)c4ccccc4C3=O)nn2)cc1,14.1,14.2,200
CC(C)=CCC1=C(OCc2cn(-c3ccc(C#N)cc3)nn2)C(=O)c2ccccc2C1=O,84.2,8.4,707
CC(C)=CCC1=C(OCc2cn(-c3cccnc3)nn2)C(=O)c2ccccc2C1=O,198,5.2,1030
CC(C)=CCC1=C(OCc2cn(C3CCN(C(=O)OC(C)(C)C)CC3)nn2)C(=O)c2ccccc2C1=O,34,4,136
O=C1C(O)=C([C@H]2CC[C@H](c3ccc(Cl)cc3)CC2)C(=O)c2ccccc21 [ATOVAQUONE],> 328,0.00122,> 40
CCN(CC)CCCC(C)Nc1ccnc2cc(Cl)ccc12 (stereo unspecified) [CHLOROQUINE],,,393
CC(C)=CCC1=C(O)C(=O)c2ccccc2C1=O [LAPACHOL],> 33.4,124,> 4130
